This is an account of results in ChEMBL document CHEMBL1130024, “Synthesis and structure-activity relationships of 17beta-substituted 14beta-hydroxysteroid 3-(alpha-L-rhamnopyranoside)s: steroids that bind to the digitalis receptor” (J Med Chem, 1997).

Test [1] concerns the target Sodium/potassium-transporting ATPase subunit alpha-1 (Canis lupus familiaris, UniProt P50997). In words: Inhibition of [3H]ouabain binding to Digitalis receptor in dog heart microsomes. Put shortly:
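Radioligand competition assay in dog heart muscle microsomes (membrane preparation), measuring [³H]ouabain binding with the test steroids present. Steroids were added in ethanol.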

A short description of test [2]: Concentration that inhibits binding of [3H]ouabain against Digitalis receptor in dog heart microsomes; Not active at a concentration > 100 uM. Also on record: species or system Canis lupus familiaris, Microsome.

Take `C[C@@H]1O[C@@H](O[C@H]2CC[C@@]3(C)[C@H](CC[C@@H]4[C@@H]3CC[C@]3(C)[C@@H](/C=C/[N+](=O)[O-])CC[C@]43O)C2)[C@H](O)[C@H](O)[C@H]1O`: the IC50 in test [1] turned out to be 8.3 nM.

As to `C[C@@H]1O[C@@H](O[C@H]2CC[C@@]3(C)[C@H](CC[C@@H]4[C@@H]3CC[C@]3(C)[C@@H]5CC[C@]43OC(=O)C5)C2)[C@H](O)[C@H](O)[C@H]1O`, the IC50 entry in test [2] was “Not Active”.

`C[C@@H]1O[C@@H](O[C@H]2CC[C@@]3(C)[C@H](CC[C@@H]4[C@@H]3CC[C@]3(C)[C@@H]5CC[C@]43OC5)C2)[C@H](O)[C@H](O)[C@H]1O`: the half-maximal inhibitory concentration (IC50) in test [1] was 2200 nM.

`C[C@@H]1O[C@@H](O[C@H]2CC[C@@]3(C)[C@H](CC[C@@H]4[C@@H]3CC[C@]3(C)[C@@H](C(O)CN)CC[C@]43O)C2)[C@H](O)[C@H](O)[C@H]1O` (some centres not stated) registered a half-inhibitory concentration (IC50) in test [1] of 3220 nM.

In the case of `C[C@@H]1O[C@@H](O[C@H]2CC[C@@]3(C)[C@H](CC[C@@H]4[C@@H]3CC[C@]3(C)[C@H](C(O)C[N+](=O)[O-])CC[C@]43O)C2)[C@H](O)[C@H](O)[C@H]1O` (some centres not stated), in test [1], the IC50 turned out to be 4730 nM.

For the compound `C[C@@H]1O[C@@H](O[C@H]2CC[C@@]3(C)[C@H](CC[C@@H]4[C@@H]3CC[C@]3(C)[C@@H](CCO)CC[C@]43O)C2)[C@H](O)[C@H](O)[C@H]1O`, the IC50 in test [1] turned out to be 660 nM.

In test [1], `C[C@@H]1O[C@@H](O[C@H]2CC[C@@]3(C)[C@H](CC[C@@H]4[C@@H]3CC[C@]3(C)[C@@H](CC[N+](=O)[O-])CC[C@]43O)C2)[C@H](O)[C@H](O)[C@H]1O` showed an IC50 of 45.5 nM.

Regarding `COC(C[N+](=O)[O-])[C@H]1CC[C@]2(O)[C@@H]3CC[C@@H]4C[C@@H](O[C@@H]5O[C@@H](C)[C@H](O)[C@@H](O)[C@H]5O)CC[C@]4(C)[C@H]3CC[C@]12C` (some centres not stated), in test [1], the concentration for half-maximal inhibition (IC50) came out at 30 nM.

In turn, `C[C@@H]1O[C@@H](O[C@H]2CC[C@@]3(C)[C@H](CC[C@@H]4[C@@H]3CC[C@]3(C)[C@@H](/C=C/C(=O)O)CC[C@]43O)C2)[C@H](O)[C@H](O)[C@H]1O` came in with an IC50 in test [1] of 13 nM.

For `C[C@H]1O[C@@H](O[C@H]2[C@@H](O)C[C@H](O[C@H]3[C@@H](O)C[C@H](O[C@H]4CC[C@@]5(C)[C@H](CC[C@@H]6[C@@H]5CC[C@]5(C)[C@@H](C7=CC(=O)OC7)CC[C@]65O)C4)O[C@@H]3C)O[C@@H]2C)C[C@H](O)[C@@H]1O` [DIGITOXIN], the half-maximal inhibitory concentration (IC50) in test [1] turned out to be 8 nM.

Consider `C[C@@H]1O[C@@H](O[C@H]2CC[C@@]3(C)[C@H](CC[C@@H]4[C@@H]3CC[C@]3(C)[C@@H](CCC(=O)O)CC[C@]43O)C2)[C@H](O)[C@H](O)[C@H]1O`, for which the concentration for half-maximal inhibition (IC50) in test [1] amounted to 230 nM.

In the case of `CC1OC(O[C@H]2CC[C@@]3(C)[C@H](CC[C@@H]4[C@@H]3CC[C@]3(C)[C@@H](CCN)CC[C@]43O)C2)C(O)C(O)C1O` (some centres not stated), the IC50 in test [1] is 1890 nM.
